≈ marks a conversion by molar mass, not a printed value.
Experiments:
[1] = tested on: Helicobacter pylori; test: Bactericidal against Helicobacter pylori Clinical isolate F4 measured after 72 hrs of incubation under microaerophilic conditions by modified broth dilution method; type: functional; conditions: read-out: MBC99.9
In short: (§1)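 H. pylori (NCTC 11637, F1, 23, F4). Wells with no visible growth in the MIC assay spotted (10 μL) onto Skirrow agar. Plates incubated 72 h at 37 °C, microaerophilic, 100% humidity. MBC = concentration killing 99.9% of the initial inoculum. Triplicate, on at least three different days.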

[2] = tested on: Helicobacter pylori; test: Bactericidal activity against Helicobacter pylori Clinical isolate F1 measured after 72 hrs of incubation under microaerophilic conditions by modified broth dilution method; type: functional; conditions: read-out: MBC99.9; in short: as §1
[3] = tested on: Helicobacter pylori; test: Anti-bacterial activity against Helicobacter pylori Clinical isolate 23 measured after 72 hrs incubation by modified broth dilution method; type: functional
[4] = tested on: Staphylococcus aureus; test: Bactericidal against Gram-positive Staphylococcus aureus ATCC 29213 measured after 24 hrs of incubation by broth microdilution method; conditions: ATCC 29213, 24 h, read-out: MBC99.9
[5] = tested on: Helicobacter pylori; test: Bactericidal against Helicobacter pylori measured after 72 hrs of incubation under microaerophilic conditions by modified broth dilution method; type: functional
In short: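 Wells with no visible growth in the MIC assay spotted (10 μL) onto Skirrow agar. Plates incubated 72 h at 37 °C, microaerophilic, 100% humidity. Triplicate, on at least three different days.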

[6] = tested on: Helicobacter pylori; test: Anti-bacterial activity against Helicobacter pylori Clinical isolate F4 measured after 72 hrs incubation by modified broth dilution method; type: functional
[7] = tested on: Helicobacter pylori; test: Bactericidal activity against Helicobacter pylori NCTC 11637 measured after 72 hrs of incubation under microaerophilic conditions by modified broth dilution method; type: functional; conditions: read-out: MBC99.9; in short: as §1
[8] = Cytotoxicity against SV40-immortalized non-tumorigenic human GES1 cells assessed as cell viability measured after 48 hrs by Alamar blue assay; type: toxicity, cell-based
In short: (§2)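 GES-1 cells grown in RPMI with 10% FCS, glutamine, pen/strep and 10 mM HEPES at 37 °C, 5% CO2. Exposed to increasing concentrations for 24, 48 or 72 h. Alamar blue then added for 4 h at 37 °C and read at 540 and 630 nm. Percent reduction relative to untreated cells (100%).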

[9] = Cytotoxicity against SV40-immortalized non-tumorigenic human GES1 cells assessed as cell viability measured after 24 hrs by Alamar blue assay; type: toxicity, cell-based; in short: as §2
[10] = Cytotoxicity against human HIEC-6 cells assessed as cell viability measured after 24 hrs by MTT assay
[11] = tested on: Helicobacter pylori; test: Anti-bacterial activity against Helicobacter pylori NCTC 11637 measured after 72 hrs incubation by modified broth dilution method; type: functional
[12] = Cytotoxicity against SV40-immortalized non-tumorigenic human GES1 cells assessed as cell viability measured after 72 hrs by Alamar blue assay; type: toxicity, cell-based; in short: as §2
[13] = Cytotoxicity against human HIEC-6 cells assessed as cell viability measured after 48 hrs by MTT assay
[14] = Cytotoxicity against human HIEC-6 cells assessed as cell viability measured after 72 hrs by MTT assay
[15] = tested on: Helicobacter pylori; test: Anti-bacterial activity against Helicobacter pylori measured after 72 hrs incubation by modified broth dilution method; type: functional
[16] = tested on: Escherichia coli; test: Anti-bacterial activity against lactose fermenting Escherichia coli ATCC 25922 measured after 24 hrs incubation by modified broth dilution method; conditions: ATCC 25922, 24 h
[17] = tested on: Staphylococcus aureus; test: Anti-bacterial activity against Gram-positive Staphylococcus aureus ATCC 29213 measured after 24 hrs incubation by modified broth dilution method; conditions: ATCC 29213, 24 h
[18] = tested on: Helicobacter pylori; test: Anti-bacterial activity against Helicobacter pylori Clinical isolate F1 measured after 72 hrs incubation by modified broth dilution method; type: functional
[19] = tested on: Pseudomonas aeruginosa; test: Bactericidal against non-lactose fermenting Pseudomonas aeruginosa ATCC 27853 measured after 24 hrs of incubation by broth microdilution method; conditions: ATCC 27853, 24 h, read-out: MBC99.9
[20] = tested on: Pseudomonas aeruginosa; test: Anti-bacterial activity against non-lactose fermenting Pseudomonas aeruginosa ATCC 27853 measured after 24 hrs incubation by modified broth dilution method; conditions: ATCC 27853, 24 h
[21] = tested on: Helicobacter pylori; test: Bactericidal activity against Helicobacter pylori Clinical isolate 23 measured after 72 hrs of incubation under microaerophilic conditions by modified broth dilution method; type: functional; conditions: read-out: MBC99.9; in short: as §1
[22] = tested on: Escherichia coli; test: Bactericidal against lactose fermenting Escherichia coli ATCC 25922 measured after 24 hrs of incubation by broth microdilution method; conditions: ATCC 25922, 24 h, read-out: MBC99.9

MIC [3] [µg/mL]	MIC [6] [µg/mL]	MIC [11] [µg/mL]	MIC50 [15] [µg/mL]	MIC90 [15] [µg/mL]	MIC [16] [µg/mL]	MIC [17] [µg/mL]	MIC [18] [µg/mL]	MIC [20] [µg/mL]	SMILES	MBC [1] [µg/mL]	MBC [2] [µg/mL]	MBC [4] [µg/mL]	MBC90 [5] [µg/mL]	MBC [7] [µg/mL]	IC50 at 24 h [9] [µg/mL]	IC50 at 24 h [10] [µg/mL]	IC50 at 72 h [12] [µg/mL]	IC50 at 48 h [13] [µg/mL]	IC50 at 72 h [14] [µg/mL]	MBC [19] [µg/mL]	further results
2 (≈ 6.68 µM)	4 (≈ 13.4 µM)	2 (≈ 6.68 µM)	2 (≈ 6.68 µM)	4 (≈ 13.4 µM)	> 128	2 (≈ 6.68 µM)	2 (≈ 6.68 µM)	> 128	Cc1ccc(C(C)C)c(/N=N/c2ccc([N+](=O)[O-])cc2)c1O	4 (≈ 13.4 µM)	4 (≈ 13.4 µM)	32 (≈ 107 µM)	4 (≈ 13.4 µM)	2 (≈ 6.68 µM)	15 (≈ 50.1 µM)	15.1 (≈ 50.3 µM)	12 (≈ 40.2 µM)	13.4 (≈ 44.7 µM)	13.3 (≈ 44.3 µM)	> 128	IC50 at 48 h [8]: 12.1 µg/mL (≈ 40.4 µM); MBC [21]: 2 µg/mL (≈ 6.68 µM); MBC [22]: > 128 µg/mL
2 (≈ 6.68 µM)	4 (≈ 13.4 µM)	2 (≈ 6.68 µM)	2 (≈ 6.68 µM)	4 (≈ 13.4 µM)	> 128	2 (≈ 6.68 µM)	2 (≈ 6.68 µM)	> 128	Cc1cc(O)c(C(C)C)cc1/N=N/c1ccc([N+](=O)[O-])cc1	4 (≈ 13.4 µM)	2 (≈ 6.68 µM)	32 (≈ 107 µM)	4 (≈ 13.4 µM)	2 (≈ 6.68 µM)	12.1 (≈ 40.4 µM)	13.6 (≈ 45.4 µM)	8.44 (≈ 28.2 µM)	7.61 (≈ 25.4 µM)	7.61 (≈ 25.4 µM)	> 128	MBC [21]: 2 µg/mL (≈ 6.68 µM); MBC [22]: > 128 µg/mL
